Laboratory results taken from ChEMBL document CHEMBL4673252, “Discovery and Early Clinical Development of Isobutyl 1-[8-Methoxy-5-(1-oxo-3H-isobenzofuran-5-yl)-[1,2,4]triazolo[1,5-a]pyridin-2-yl]cyclopropanecarboxylate (LEO 39652), a Novel "Dual-Soft" PDE4 Inhibitor for Topical Treatment of Atopic Dermatitis” (J Med Chem, 2020).

Key:
[1] = Clearance in human liver microsomes at 0.5 uM incubated for 40 mins in presence of NADPH by LC-MS/MS analysis; format: ADME, Microsome; conditions: read-out: CLH
Method in brief: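 Human liver microsomes (0.5 mg/mL) with 1 mM NADPH and 0.5 μM test compound, incubated for 40 min. Samples were taken before NADPH and at 5, 10, 20, 40 min, quenched with cold acetonitrile containing internal standard, and analysed by LC-MS/MS. Control incubations in buffer and without NADPH. Apparent clearance was calculated from depletion.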

[2] = Half life in human whole blood at 0.1 uM by LC-MS/MS analysis; format: ADME, tissue-based
[3] = Half life in human keratinocytes at 1 uM by LC-MS/MS analysis; format: ADME, cell-based, Keratinocyte
Method in brief: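 Plated human epidermal keratinocytes (1 × 10⁴ cells/well) with 1 μM compound in duplicate for up to 24 h; sampled at 0, 1, 2, 4, 24 h, acetonitrile precipitation, LC-MS/MS. Controls in growth medium. Half-life reported.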

[4] = biological target: Phosphodiesterase 4 (Homo sapiens, UniProt P27815+Q08499+Q07343+Q08493); assay: Inhibition of PDE4 (unknown origin); format: protein assay
[5] = Clearance in human hepatocytes at 10 uM by UPLC/TOF-MS analysis; format: ADME, cell-based, Hepatocyte
[6] = AUC (0 to 24 hrs) in cynomolgus monkey at 30 mg/kg, sc dosed as single administration; format: ADME, organism-based, Macaca fascicularis; design: time < 24 hr, route subcutaneous, dose 30 mg/kg; conditions: in vivo
Method in brief: (§1)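 Single subcutaneous dose of 30 mg/kg.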

[7] = AUC (0 to 24 hrs) in human patient with atopic dermatitis at 0.25% dosed topically as lipid cream; format: ADME, organism-based; design: time < 24 hr, dose 0.25 %; conditions: in vivo, topical or ocular
[8] = Clearance in mini pig hepatocytes at 10 uM by UPLC/TOF-MS analysis; format: ADME, cell-based, Sus scrofa domesticus, Hepatocyte; conditions: read-out: CLH
[9] = Drug exposure in human assessed as ratio of drug level to total AUC at 0.25% of Isobutyl 1-[8-Methoxy-5-(1-oxo-3H-isobenzofuran-5-yl)-[1,2,4]-triazolo[1,5-a]pyridin-2-yl]cyclopropanecarboxylate dosed via topical administration in lipid cream; format: ADME, organism-based; conditions: in vivo, topical_or_ocular
[10] = Cmax in cynomolgus monkey at 30 mg/kg, sc dosed as single administration; format: ADME, organism-based, Macaca fascicularis; design: route subcutaneous, dose 30 mg/kg; conditions: in vivo; method in brief: as §1
[11] = Drug exposure in Isobutyl 1-[8-Methoxy-5-(1-oxo-3H-isobenzofuran-5-yl)-[1,2,4]-triazolo[1,5-a]pyridin-2-yl]cyclopropanecarboxylate dosed cynomolgus monkey assessed as ratio of drug level to total AUC; format: ADME, organism-based, Macaca fascicularis; conditions: in vivo
Method in brief: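 Blood was drawn at 0.25–24 h after infusion start and 6, 12, 24 h after infusion end into EDTA-K3, then plasma stabilized with ascorbic acid. LC-MS/MS quantification of parent and metabolites; noncompartmental PK.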

[12] = Drug exposure in of Isobutyl 1-[8-Methoxy-5-(1-oxo-3H-isobenzofuran-5-yl)-[1,2,4]-triazolo[1,5-a]pyridin-2-yl]cyclopropanecarboxylate dosed Gottingen mini pig assessed as ratio of drug level to total AUC at 0.5 to 2 mg/kg, iv measured up to 24 hrs by LC-MS/MS analysis; format: ADME, organism-based, Sus scrofa domesticus; conditions: in vivo, dose 0.5-2 mg/kg
[13] = Cmax in human patient with atopic dermatitis at 0.25% dosed topically as lipid cream; format: ADME, organism-based; design: dose 0.25 %; conditions: in vivo, topical or ocular
[14] = Drug exposure in skin of Gottingen mini pig at 0.25% dosed topically as monoglyceride cream measured after 24 hrs by LC-MS/MS analysis; format: ADME, organism-based, Sus scrofa domesticus, Skin of body; conditions: in vivo, topical_or_ocular
Method in brief: (§2)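 Female Göttingen minipigs received single topical application of 1 or 2.5 mg/g monoglyceride cream at 10 μL/cm² over 4 cm² of belly/flank; excess removed. At 24 h sites were tape stripped (2 + 10 strips), 8 mm punch biopsies were taken and snap frozen, then homogenized, acetonitrile precipitated and analysed by LC-MS/MS; n = 2.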

[15] = Half life in mini pig whole blood at 0.1 uM by LC-MS/MS analysis; format: ADME, tissue-based, Sus scrofa domesticus
[16] = Drug exposure in skin of Gottingen mini pig at 0.1% dosed topically as monoglyceride cream measured after 24 hrs by LC-MS/MS analysis; format: ADME, organism-based, Sus scrofa domesticus, Skin of body; conditions: in vivo, topical_or_ocular; method in brief: as §2
[17] = Half life in rat whole blood at 0.1 uM by LC-MS/MS analysis; format: ADME, tissue-based
[18] = Drug exposure in of Isobutyl 1-[8-Methoxy-5-(1-oxo-3H-isobenzofuran-5-yl)-[1,2,4]-triazolo[1,5-a]pyridin-2-yl]cyclopropanecarboxylate dosed Sprague-Dawley rat assessed as ratio of drug level to total AUC at 0.075 mg/kg, iv measured up to 30 mins by LC-MS/MS analysis; format: ADME, organism-based; conditions: in vivo, 0.5 h
Method in brief: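 Male Sprague Dawley rats (n = 3) received a single iv injection of 0.075 mg/kg (50 μg/mL, 1.5 mL/kg) in 20% cyclodextrin. Blood was taken from the tongue vein at 1, 3, 6, 9, 12, 15 and 30 min into lithium-heparin, diluted 1:1 with heparin water, and analysed by LC-MS/MS for parent and metabolites.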

SMILES	CLint scaled at 0.5 µM [1]	half-life at 0.1 µM [2]	half-life at 1 µM [3]	other results
CCCOC(=O)C1(c2nc3c(OC)ccc(-c4ccc5c(c4)COC5=O)n3n2)CC1	139 mL/min/kg	0.217 h	> 12 h	
COc1ccc(C(=O)Cc2c(Cl)cncc2Cl)n2nc(C3CC3)nc12				IC50 [4]: 1.7 nM
COC(=O)c1ccc(-c2ccc(OC)c3nc(C4(C(=O)NCC(C)C)CC4)nn23)cc1	> 200 mL/min/kg		9 h	
COc1ccc(-c2ccc(C(=O)O)c(CO)c2)n2nc(C3(C(=O)OCC(C)(C)O)CC3)nc12				CLhep predicted at 10 µM [5]: 7.1 mL/min/kg; AUC(0-t) at 24 h [6]: 19.4 ng·h/mL; AUC(0-t) at 24 h [7]: 0.27 ng·h/mL; CLint scaled at 10 µM [8]: 13 mL/min/kg; Drug uptake [9]: 1%; Cmax ([10]; read-out: Cmax): 10.5 ng/mL; Drug uptake [11]: 1%; Drug uptake ([12]; BLD = below limit of detection): Bld; Cmax [13]: 0.029 ng/mL
COc1ccc(-c2ccc3c(c2)COC3=O)n2nc(C3(C(=O)OC(C)C)CC3)nc12	97 mL/min/kg	0.183 h	> 12 h	
COC(=O)c1ccc(-c2ccc(OC)c3nc(C4CC4)nn23)cc1	> 200 mL/min/kg	> 1 h	> 12 h	
COc1ccc(-c2cccc(C#N)c2)n2nc(C3(CCCO)CC3)nc12	33 mL/min/kg			
COc1ccc(-c2ccc3c(c2)COC3=O)n2nc(C3(C(=O)NCC(C)C)CC3)nc12	> 200 mL/min/kg	< 0.167 h	10 h	
COc1ccc(-c2ccc3c(c2)COC3=O)n2nc(C3CC3)nc12	64 mL/min/kg	0.2 h	> 12 h	
COc1ccc(C(=O)Cc2c(Cl)cncc2Cl)n2ncnc12				IC50 [4]: 100 nM
COc1ccc(-c2cccc(C#N)c2)n2nc(C3(C(=O)O)CC3)nc12	< 10 mL/min/kg			
COC(=O)c1cccc(-c2ccc(OC)c3nc(C4CC4)nn23)c1	> 200 mL/min/kg	> 1 h	> 12 h	
COc1ccc(-c2ccc3c(c2)COC3=O)n2nc(C3(C(=O)O)CC3)nc12	< 16 mL/min/kg	> 1 h	> 12 h	CLhep predicted at 10 µM [5]: 5.2 mL/min/kg; Drug uptake [14]: < 0.1 µM; AUC(0-t) at 24 h [6]: 208 ng·h/mL; AUC(0-t) at 24 h [7]: 5.18 ng·h/mL; half-life at 0.1 µM [15]: > 1 h; Drug uptake [16]: < 0.1 µM; half-life at 0.1 µM [17]: > 1 h; CLint scaled at 10 µM [8]: < 11 mL/min/kg; Drug uptake [9]: 15%; Cmax ([10]; read-out: Cmax): 71.7 ng/mL; Drug uptake [18]: 55%; Drug uptake [11]: 45%; Drug uptake [12]: 55%; Cmax [13]: 0.355 ng/mL
COc1ccc(-c2ccc3c(c2)COC3=O)n2nc(C3(C(=O)O[C@H]4CCOC4)CC3)nc12	77 mL/min/kg	< 0.167 h	> 12 h	
COc1ccc(-c2cccc(C#N)c2)n2nc(C3(CO)CC3)nc12	< 10 mL/min/kg			
COc1ccc(-c2ccc3c(c2)COC3=O)n2nc(C3(C(=O)OC4CCCCC4)CC3)nc12	> 200 mL/min/kg	0.383 h	> 12 h	
COc1ccc(-c2ccc3c(c2)COC3=O)n2nc(C3(C(=O)OC4CCC4)CC3)nc12	> 200 mL/min/kg	< 0.167 h	> 9 h	
COc1ccc(-c2cccc(C#N)c2)n2nc(C3(CCO)CC3)nc12	16 mL/min/kg			
CCOC(=O)C1(c2nc3c(OC)ccc(-c4ccc5c(c4)COC5=O)n3n2)CC1	140 mL/min/kg	0.183 h	> 12 h	
CCCNC(=O)COc1c(C(=O)Cc2c(Cl)cncc2Cl)ccc(OC)c1OC				Drug uptake [14]: 26 µM; Drug uptake [16]: 14 µM; IC50 [4]: 2.8 nM
COc1ccc(-c2cccc(C#N)c2)n2nc(C3(CC(=O)O)CC3)nc12	< 10 mL/min/kg			
COc1ccc(-c2ccc3c(c2)COC3=O)n2nc(C3(C(=O)OC(C)(C)C)CC3)nc12	> 200 mL/min/kg	0.183 h	> 12 h	
COc1ccc(-c2cccc3c2COC3=O)n2nc(C3CC3)nc12	< 10 mL/min/kg	0.25 h	> 12 h	
COc1ccc(-c2ccc3c(c2)COC3=O)n2nc(C3(C(=O)OC4CCCC4)CC3)nc12	> 200 mL/min/kg	0.283 h	12 h	
COc1ccc(-c2ccc(C(=O)O)c(CO)c2)n2nc(C3(C(=O)O)CC3)nc12	< 11 mL/min/kg	> 1 h	> 12 h	CLhep predicted at 10 µM [5]: < 5.2 mL/min/kg; Drug uptake [14]: 6 µM; AUC(0-t) at 24 h [6]: 1300 ng·h/mL; AUC(0-t) at 24 h [7]: 24.7 ng·h/mL; half-life at 0.1 µM [15]: > 1 h; Drug uptake [16]: 3 µM; half-life at 0.1 µM [17]: > 1 h; CLint scaled at 10 µM [8]: < 10 mL/min/kg; Drug uptake [9]: 71%; Cmax ([10]; read-out: Cmax): 407 ng/mL; Drug uptake [18]: 14%; Drug uptake [11]: 13%; Drug uptake [12]: 23%; Cmax [13]: 1.89 ng/mL
COc1ccc(-c2ccc3c(c2)COC3=O)n2nc(C3(C(=O)OC4COC4)CC3)nc12	97 mL/min/kg	< 0.167 h	> 12 h	

More lines, main results first:

CLint scaled at 0.5 µM [1]	half-life at 0.1 µM [2]	half-life at 1 µM [3]	SMILES	other results
> 200 mL/min/kg	> 1 h	> 12 h	COc1ccc(-c2cccc(C#N)c2)n2nc(C3(C(=O)OCC(C)C)CC3)nc12	
> 200 mL/min/kg	0.567 h	3.7 h	COc1ccc(-c2ccc3c(c2)COC3=O)n2nc(C3(C(=O)OC4CCCCCC4)CC3)nc12	
66 mL/min/kg	< 0.167 h	> 12 h	COc1ccc(-c2ccc3c(c2)COC3=O)n2nc(C3(C(=O)OC[C@H](C)CO)CC3)nc12	
101 mL/min/kg	< 0.167 h	> 12 h	COc1ccc(-c2ccc3c(c2)COC3=O)n2nc(C3(C(=O)O[C@@H]4CCOC4)CC3)nc12	
> 200 mL/min/kg	0.183 h	> 12 h	CC[C@H](C)OC(=O)C1(c2nc3c(OC)ccc(-c4ccc5c(c4)COC5=O)n3n2)CC1	
95 mL/min/kg	> 1 h	> 12 h	COc1ccc(-c2cccc3c2COC3=O)n2nc(C3(C(=O)NCC(C)C)CC3)nc12	
64 mL/min/kg	< 0.167 h	> 12 h	COc1ccc(-c2ccc3c(c2)COC3=O)n2nc(C3(C(=O)OC[C@@H](C)CO)CC3)nc12	
193 mL/min/kg	< 0.167 h	> 12 h	COC(=O)C1(c2nc3c(OC)ccc(-c4ccc5c(c4)COC5=O)n3n2)CC1	
> 200 mL/min/kg	0.333 h	10 h	CCCCOC(=O)C1(c2nc3c(OC)ccc(-c4ccc5c(c4)COC5=O)n3n2)CC1	
16 mL/min/kg			COc1ccc(-c2cccc(C#N)c2)n2nc(C3(CCC(=O)O)CC3)nc12	
66 mL/min/kg	0.2 h	> 12 h	COc1ccc(-c2ccc3c(c2)COC3=O)n2nc(C3(C(=O)OCC(C)(C)O)CC3)nc12	CLhep predicted at 10 µM [5]: 16 mL/min/kg; AUC ([6]; 24 h, BLD = below limit of detection): Bld; CLint scaled at 10 µM [8]: > 26 mL/min/kg; Drug uptake ([9]; BLD = below limit of detection): Bld; Cmax ([10]; BLD = below limit of detection): Bld; Drug uptake [11]: 0.1%; Drug uptake ([12]; BLD = below limit of detection): Bld
> 200 mL/min/kg	> 1 h	> 12 h	COC(=O)c1cccc(-c2ccc(OC)c3nc(C4(C(=O)NCC(C)C)CC4)nn23)c1	
> 200 mL/min/kg	0.467 h	1.2 h	COc1ccc(-c2cccc(C#N)c2)n2nc(C3(COC(=O)C(C)C)CC3)nc12	
